Paper PMC5989829 (Acta Pharmaceutica Sinica. B, 2017)
Where two headings read alike, the source gives them in different places.

Key:
[1] = cited from earlier work; for Water solubility: must be dissolved in organic solvents such as DMSO
necrotic muscle = experiment: Self-blocking experiment in muscular necrosis model rats; type: in vivo, rat; details: 24 h
[2] = tested on: necrotic liver and necrotic muscle; type: in vivo, rat
Pharmacokinetics = type: in vivo, rat; details: normal rats, i.v. 14.8 MBq/kg in PBS, non-compartmental, mean±SD, n=6
In short: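 Six healthy rats dosed i.v. with radiolabelled test compound (14.8 MBq/kg) in PBS. 10 μL tail-slit blood samples drawn at 5, 10, 30 min and 1, 2, 4, 6, 8, 12, 24, 48 h. Samples γ-counted with decay and background correction and expressed as MBq per liter. Parameters derived by non-compartmental analysis; mean±SD.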

Water solubility = type: physicochemical; details: can be dissolved in PBS or saline
A549 necrotic cells = experiment: Nuclear extraction from necrotic A549 cells incubated with tracer; type: cell-based, human; details: 50 μmol/L
[3] = In vitro stability of the radiotracer in rat serum; type: in vitro ADME; details: stored in rat serum at 37 °C, up to 8 days
In short: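 Radiolabelled test compound mixed with rat serum (1:9 volume ratio) and kept at 37 °C. Sampled at 0.5, 4 h, 1, 2, 3 and 8 day. Label integrity assessed by TLC.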

[4] = tested on: necrotic liver and necrotic muscle; experiment: Autoradiography of necrotic/normal liver and partially necrotic muscle sections; type: in vivo, rat; details: 24 h after intravenous injection
In short: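 Rats (male SD, 260–280 g) on 0.1% KI drinking water from 3 days before study. Liver necrosis: right-lobe hilum clamped 3 h, then reperfused; muscle necrosis induced with absolute ethanol. Labelled test compound (14.8 MBq/kg, 2.0 mg/kg) in PBS given i.v. via tail vein; sacrifice at 12, 24, 72 h, 8 day (n=5 each). Frozen 30 μm sections cut at −20 °C, 3 h phosphor-screen exposure, then H&E for co-localization.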

calf-thymus DNA (CT-DNA) [5] = details: cited from earlier work
calf-thymus DNA (CT-DNA) [6] = experiment: Competitive study with ethidium bromide on CT-DNA; type: binding
In short: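 CT-DNA prepared in 5 mmol/L Tris-HCl/50 mmol/L NaCl, pH 7.4, stirred at 4 °C for three days; concentration set by A260 (ε=6600 L/mol.cm). Test compound (stock 6.0×10−4 mol/L) titrated into 2.5 mL CT-DNA–ethidium bromide (CT-DNA 6.0×10−5 mol/L) to ratios 0 to 7/30. Fluorescence read at 25 °C, λex 530/λem 604 nm. Ksv from Stern–Volmer fit of I0/I versus compound concentration.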

calf-thymus DNA (CT-DNA) [7] = experiment: UV–vis spectroscopic study of interaction with CT-DNA; type: binding; details: 25 °C, increasing CT-DNA
A549 cells = experiment: Fluorescence microscopy of necrotic and viable A549 cells; type: cell-based, human; details: 50 μmol/L, 30 min, co-staining with Hoechst 33342 and PI
[8] = human, even pregnant women and newborn babies, cited from earlier work
[9] = tested on: necrotic liver and necrotic muscle; experiment: Fluorescence microscopy of liver and muscle cryostat slices from model rats; type: in vivo, rat; details: i.v. 2.0 mg/kg, 12 h to 8 days, λex=620 nm, λem=680 nm
[10] = γ counting, 24 h after i.v. 14.8 MBq/kg, model rats

## ^131I-hypericin
[1]
  Water solubility: water-insoluble

## ^131I-evans blue [^131I-EB]
Necrotic muscle; coinjected with excessive cold EB (10 mg/kg), n=3, P<0.01
  Uptake in necrotic muscle: 0.47±0.07 %ID/g
Necrotic muscle; non-blocking group, n=3
  Uptake in necrotic muscle: 1.35±0.22 %ID/g
[2]; time points 12, 24, 72 h and 8 day
  Time of highest uptake in necrotic liver and muscle: 24 h
[2]; time points 12, 24, 72 h and 8 day, especially normal liver, spleen, kidney
  Time of highest radioactivity in normal tissue: 12 h
[2]; γ counting, 8th day after i.v. 14.8 MBq/kg, model rats
  Ratio of uptake in necrotic muscle to normal muscle: 7.43 times
[2]; [10]
  Radioactivity ratio of necrotic to viable (normal) liver: 3.41
  Radioactivity ratio of necrotic to viable (normal) muscle: 11.82
Pharmacokinetics
  AUC0–t: 564.82±27.55 MBq/L ·h
  AUC0–∞: 737.28±62.32 MBq/L ·h
  CLz (clearance): 0.35 ± 0.067 mL/min/kg
  Cmax (peak concentration): 96.84±10.05 MBq/L
  Tmax (peak time): 4.98 ± 0 min
  t1/2z (elimination half-life): 24.40 ± 3.64 h
Water solubility
  Water solubility: highly water-soluble
A549 necrotic cells; 15 min incubation
  Uptake in necrotic cell nuclei: 82.3%
A549 necrotic cells; 2 h incubation
  Uptake in necrotic cell nuclei: 79.2%
[3]
  In vitro stability (radiolabeling stability by TLC): over 90%
[4]
  Radioactivity ratio of necrotic to normal liver: 4.26
  Radioactivity ratio of necrotic to normal muscle: 10.2

## Nc1ccc2c(c1)C(=O)c1ccccc1C2=O [2-aminoanthraquin]
calf-thymus DNA (CT-DNA) [5]
  Binding constant with CT-DNA: 1.25×10^3 L/(mol/L)

## Cc1cc(O)c2c(=O)c3c(O)cc(O)c4c5c(O)cc(O)c6c(=O)c7c(O)cc(C)c8c1c2c(c34)c(c78)c65 [Hyp, Hypericin]
[1]
  Solubility: nearly insoluble in water and most nonpolar solvents

## Cc1cc(-c2ccc(/N=N/c3ccc4c(S(=O)(=O)O)cc(S(=O)(=O)O)c(N)c4c3O)c(C)c2)ccc1/N=N/c1ccc2c(S(=O)(=O)O)cc(S(=O)(=O)O)c(N)c2c1O [EB, Evans blue]
Necrotic muscle; 10 mg/kg EB
  Radioactivity of ^131I-EB in necrotic muscle blocked: about 65%
calf-thymus DNA (CT-DNA) [6]; CT-DNA-ethidium bromide displacement, 25 °C, λex=530 nm
  Ksv (Stern–Volmer quenching constant; binding constant with CT-DNA): 5.08×10^5 L/(mol/L)
calf-thymus DNA (CT-DNA) [6]; EB versus 2-aminoanthraquin
  Binding constant with CT-DNA relative to 2-aminoanthraquin: 400 times
calf-thymus DNA (CT-DNA) [7]
  Change of UV–vis absorption bands on addition of CT-DNA: significant hypochromism accompanied with a red shift
A549 cells
  Cellular localisation: specifically located in the nuclei of necrotic cell
A549 necrotic cells; 15 min incubation
  Uptake in necrotic cell nuclei: 82.3%
A549 necrotic cells; 2 h incubation
  Uptake in necrotic cell nuclei: 79.2%
[8]; ref 24, 25
  Adverse reactions in clinical use: without adverse reactions
[8]; ref 41, 42
  Adverse reactions in clinical use: without any adverse reactions
[9]
  Retention in necrotic tissues by fluorescence microscopy: Selective retention of EB in necrotic tissues up to 8 days

## ^131I-sennidin A
[1]
  Water solubility: water-insoluble
